MT stabilize HCS: microtubule stabilizers in HeLa cells, primary screen, imaging, high-content imaging. % tubulin-high responders, % at 10 µM. 200,000 compounds, 0.83% hits. HeLa tubulin immunostaining HCS, 24 h; share of cells brighter than vehicle mean+2SD;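 active means plate Z-score above 3 for both tubulin-high and condensed-nucleus cell shares, with cell loss under 80%, at 10 µM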;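 further: anti alpha tubulin signal scored within the nucleus-defined area of each cell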
ROMK primary: ROMK potassium channel modulators, primary screen, cell-based, thallium flux, MLSMR library | B-score at 10 µM | Tet-inducible ROMK, thallium flux fluorescence; actives lie on both sides | 130,000 compounds, 2% hits | ATP-sensitive inward rectifier potassium channel 1 (Homo sapiens), P48048 | AID 1918, 2009;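 active means signal ratio slope over the read window, or its plate-corrected B-score, at least 3 SD from the plate mean, either direction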;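 further: B-score of the F/F0 ratio slope over 7 to 12 s after thallium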
Target sequence (P48048 whole entry, looked up): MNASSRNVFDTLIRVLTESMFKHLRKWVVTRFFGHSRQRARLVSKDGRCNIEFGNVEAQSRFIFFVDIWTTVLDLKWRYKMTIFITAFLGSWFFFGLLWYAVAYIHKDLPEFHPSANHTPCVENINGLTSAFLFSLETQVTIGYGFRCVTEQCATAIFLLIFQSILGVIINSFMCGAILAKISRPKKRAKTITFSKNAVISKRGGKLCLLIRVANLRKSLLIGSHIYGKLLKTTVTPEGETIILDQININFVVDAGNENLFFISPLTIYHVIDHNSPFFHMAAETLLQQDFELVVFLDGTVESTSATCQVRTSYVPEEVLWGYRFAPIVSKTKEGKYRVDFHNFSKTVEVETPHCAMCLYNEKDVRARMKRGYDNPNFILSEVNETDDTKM
bCat nuc transl: modulators of beta-catenin nuclear translocation, primary screen, imaging, HeLa cells, immunofluorescence, high-content; nuclear translocation activity, % at 5 µM; 190,000 compounds, 0.3% hits; AID 1665, 2009;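 active means nuclear translocation activity above 50% at 5 µM, with a well cell count of 50 or more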;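 further: per-cell ratio of nuclear to cytoplasmic median beta-catenin stain intensity; plate controls were DMSO negative control for no effect and GSK-3 inhibitor IX positive control for full effect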
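assay system = human HeLa cells, endogenous beta-catenin | times = compound treatment 24 h, 37°C, 5% CO2 | detection = Anti-beta-catenin immunofluorescence on PFA-fixed, Triton-permeabilized cells, DAPI nuclei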
ROMK retest: ROMK channel modulator hit retest, confirmation, cell-based, thallium flux, duplicate, resupplied hits; normalized thallium flux (F/F0 slope) at 10 µM; shares compounds with ROMK primary; fluorescence ratio; hits give low values; 3,000 compounds, 54% hits;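 active means Flux at 10 µM at least 3 SD below or above vehicle control mean in one or both replicates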
Active calls of the source: *; · = no result given. An excerpt weighted towards active compounds, which were near 1.9% of everything screened.

SMILES	MT stabilize HCS	ROMK primary	bCat nuc transl	ROMK retest
Cn1nc(C(F)(F)F)c(C#N)c1N1CCN(c2ccc(F)cc2)CC1	4	-1.7	0	·
COC(=O)CCC(=O)Nc1sc(C)c(C)c1C(N)=O	3	0.71	2	·
COCCN1Cc2cccc(C(=O)NC(C)CCc3ccco3)c2C1=O (configuration not stated)	2	0.13	-1	·
O=Cc1ccc(-c2cccc([N+](=O)[O-])c2)o1	·	·	0	0.1*
Cc1nc2nc(-c3cccs3)cn2nc1C	5	-8.5*	1	0.042*
CCCCN1C(=O)/C(=C/C=C2\N(C)c3ccccc3C2(C)C)SC1=S	11	-4.4*	13	0.039*
CC(C)C(=O)OC1CCS(=O)(=O)c2sccc21 (configuration not stated)	2	2	-1	·
CCOC(=O)/C(=C\c1cccc(O)c1)c1nc2sc(C)c(C)c2c(=O)[nH]1	7	-4.1*	1	0.058*
Cc1ncsc1CCOC(=O)C12CC3CC(CC(C3)C1)C2	2	0.098	0	·
CCCCOC1(c2ccccc2)NC(=S)NN=C1c1ccccc1 (configuration not stated)	1	0.94	·	·
Cc1cc(N)n(-c2ncnc3scc(-c4ccccc4)c23)n1	3	1.6*	-4	0.08
NC(=O)COC(=O)CSc1ccc2ccccc2c1	4	-0.053	-3	·
CCN(CC)CCCNC(=S)N(Cc1cccs1)Cc1cc2cc3c(cc2[nH]c1=O)OCCO3	2	-11*	0	0.055*
CC1(C)Cc2c(C#N)c(SCc3ccccc3)nc(N3CCOCC3)c2CO1	4	-0.95	-1	·
COc1ccc(CN2C(=O)/C(=C/c3ccncc3)SC2=S)cc1	9	-1.1	0	·
Cc1oc(-c2ccc(Cl)cc2)nc1CN1CCCC(C(=O)NCc2ccccn2)C1 (configuration not stated)	6	-0.29	3	·
CC(=O)c1c(N2CCOCC2)[nH]c(-c2ccccc2)nc1=S	4	0.35	·	·
Cc1cccn2cc(-c3ccccc3)nc12	2	·	-4	·
O=C(Nc1nc2ccccc2[nH]1)c1cccc([N+](=O)[O-])c1	5	0.81	2	·
COc1ccc(CCNC(=O)Cn2cnc3scc(-c4ccccc4)c3c2=O)cc1OC	3	-0.77	1	·
COc1ccc(-c2nc(-c3ccccn3)nc(N3CCN(C)CC3)c2C#N)cc1	3	0.51	1	·
Cc1c(Cl)c([N+](=O)[O-])nn1Cc1ccc(C(=O)Nc2ccc(Cl)cn2)o1	2	-0.17	2	·
CCC1=NN(C(=O)Cc2ccc(OC)cc2)C(O)(C(F)(F)F)C1 (configuration not stated)	3	-0.81	-2	·
COc1ccc(CN(Cc2cc3cccc(C)c3n3nnnc23)C(=O)N2CCOCC2)cc1	2	0.32	0	·
CCCCn1c(=N)n(CC(O)COc2ccc(C)cc2)c2ccccc21 (configuration not stated)	5	-7*	-4	0.048*
SMILES	MT stabilize HCS	ROMK primary	bCat nuc transl	ROMK retest
Cc1ccc(-n2nc(C)c(/C=N/n3c(C)n[nH]c3=S)c2Cl)cc1	8	1.1	6	·
Cc1cc(=O)oc2cc(OCC(=O)N3CC(C)OC(C)C3)ccc12 (configuration not stated)	2	·	-5	·
O=C(CNC(=O)c1ccccc1Cl)OC1CCOC1=O (configuration not stated)	7	0.037	·	·
CCCCCNc1nc(-c2ccccc2)nc(-n2ccnc2)n1	1	·	-1	0.085
Cc1onc(-c2ccccc2Cl)c1C(=O)Nc1ccccc1N1CCOCC1	1	1.1	·	·
CCOC(=O)C1=C(Cc2ccc(C)cc2)C(=O)c2ccccc2C1=O	1	-5.1*	·	0.054*
C[C@]12CCC(=O)C=C1CC[C@@H]1[C@@H]2CC[C@@]2(C)[C@H]1CC[C@]2(O)C(=O)CO	4	·	·	·
CCN=C1SC(CC(=O)Nc2ccccc2)C(=O)N1CC (configuration not stated)	3	·	·	·
Cc1c(C(=O)Nc2ccncc2)oc2ccccc12	2	·	-1	0.074
Cn1nccc1-c1cc(Cl)cc(Cl)c1O	·	·	3	·
Cc1cccn2c(CNC3CCCc4ccccc43)c(C(=O)N3CCCCC3)nc12 (configuration not stated)	3	-3*	0	0.061*
Oc1ccccc1-c1nc(NCCN2CCOCC2)c2ccccc2n1	4	-3.7*	-2	0.073
O=C(N/N=C/c1c[nH]c2ccccc12)c1cc(-c2ccc(-c3ccccc3)cc2)n[nH]1	12	-0.19	13	·
O=C(NC(=S)Nc1cc(C(F)(F)F)ccc1N1CCOCC1)c1ccco1	·	·	0	·
CCC(C)NC(=S)N1CCN(C)CC1 (configuration not stated)	2	-1.4	-1	·
CC(=C/c1ccco1)/C=N/NC(=O)c1ccncc1	·	·	3	·
O=C(NCCNc1ccc([N+](=O)[O-])cc1C(F)(F)F)c1ccc(F)cc1	1	·	4	·
COc1ccc2[nH]c(=O)c(CN(C)C(=O)c3ccncc3)cc2c1	2	0.82	-5	·
O=C(c1ccc(NC(=S)NCc2ccco2)cc1)N1CCOCC1	3	0.85	0	·
O=c1[nH]c(=O)n(Cc2ccco2)c2c1C(C(F)(F)F)(C(F)(F)F)N=C(CCc1ccccc1)N2	6	·	·	0.063*
CC(=C\c1ccco1)/C=C(\C#N)C(=O)NCCc1c[nH]c2ccccc12	5	·	2	·
O=C1CC(c2ccc(O)cc2)Oc2cc(O)cc(O)c21 (configuration not stated)	4	·	0	·
O=c1oc2ccccc2n1Cn1c(=O)oc2ccccc21	2	2.1	-4	·
CCOc1cc(C)c(C(C)C)cc1S(=O)(=O)N1CC(C)OC(C)C1 (configuration not stated)	3	·	·	·
O=C(C(=O)N1CCCc2ccccc21)c1cn(CC(=O)N2CCOCC2)c2ccccc12	3	·	1	·
SMILES	MT stabilize HCS	ROMK primary	bCat nuc transl	ROMK retest
CCOC(=O)C1CCN(C(=O)COc2ccc([N+](=O)[O-])cc2)CC1	3	-1.4	1	·
O=C(Cc1ccc(-c2ccccc2)cc1)NCc1cccnc1	13*	3.2*	45	0.088
COc1ccc(CC(=O)N2CCCc3ccccc32)cc1OC	3	-1.9	·	·
CCNS(=O)(=O)c1ccc(NC(=O)Cc2ccc(F)cc2)cc1	3	·	0	·
CCN=C1SC(CC(=O)NCC)C(=O)N1CC (configuration not stated)	3	3*	-2	0.081
O=c1[nH]c(=O)n(-c2ccccc2)c2c1C(C(F)(F)F)(C(F)(F)F)N=C(CCC1CCCCC1)N2	2	-3.4*	-1	0.062*
Cc1c(C(=O)O)[nH]c2c1C(=O)CC(c1ccccc1)C2 (configuration not stated)	3	2.6	0	·
Cc1c(NC(=O)CSc2nc(-c3ccco3)cc(C(F)(F)F)n2)c(=O)n(-c2ccccc2)n1C	4	0.62	0	·
COCCOC(=O)C1=C(C)OC(N)=C(C#N)C1c1ccc2c(c1)OCO2 (configuration not stated)	2	-1.1	-1	·
CCCNC(=O)c1nnsc1S(=O)(=O)c1ccc(Cl)cc1	4	-4.9*	-2	0.047*
C/C(=N\NC(=O)COc1ccccc1[N+](=O)[O-])c1cccs1	1	1.4*	1	0.085

Source: PubChem
